Experimental data: ChEMBL document CHEMBL1151255, “Cyclic peptides from a Ruegeria strain of bacteria associated with the sponge Suberites domuncula” (2004)
≈ marks a conversion by molar mass, not a printed value. Calls of active or inactive are those of the source. No cut-off for these calls is given here. Where a SMILES comes first, the peptide text is derived from it.

Columns and labels:
[1] = tested on: Saccharomyces cerevisiae; experiment: Antimicrobial activity against Saccharomyces cerevisiae; format: functional, organism-based
Outline: (§1)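 MIC by twofold serial dilution in duplicate, top concentration 50 μg/mL. Test strains were B. subtilis subsp. spizizenii DSM 347, E. coli DSM 498 and S. cerevisiae DSM 70449. Growth was scored after 48 h at each strain's optimal growth temperature. Gentamycin and nystatin served as controls.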

[2] = tested on: Escherichia coli; experiment: Antimicrobial activity against Escherichia coli; format: functional, organism-based; outline: as §1
[3] = tested on: Bacillus spizizenii; experiment: Antimicrobial activity against Bacillus subtilis subsp. spizizenii; format: functional; outline: as §1

Row | MIC [3] [µg/mL] | SMILES | Activity [1] | Activity [2] | Activity [3]
1 | 50 (≈ 177 µM) | O=C(O)CC[C@@H]1NC(=O)[C@@H]2CCCN2C(=O)CNC1=O (cyclo(Glu-Gly-Pro)) | inactive | inactive | –
2 | – | O=C1NCC(=O)N2CCC[C@@H]12 | inactive | inactive | inactive
3 | – | O=C(O)CC[C@@H]1NC(=O)[C@@H]2CCCN2C(=O)[C@H](CCC(=O)O)NC(=O)[C@@H]2CCCN2C1=O (cyclo(EPEP)) | inactive | inactive | inactive
4 | – | O=C1CCCNC(=O)CN1 | inactive | inactive | inactive
5 | – | O=C1[C@@H]2C[C@@H](O)CN2C(=O)[C@@H]2CCCN12 | inactive | inactive | inactive
6 | – | C[C@@H]1NC(=O)[C@@H]2C[C@@H](O)CN2C1=O | inactive | inactive | inactive
7 | 25 (≈ 67.5 µM) | O=C(O)CC[C@@H]1NC(=O)[C@@H]2CCCN2C(=O)[C@H](CO)NC(=O)CNC1=O (cyclo(EGSP)) | inactive | inactive | –
8 | – | C[C@@H]1NC(=O)[C@H]2C[C@@H](O)CN2C1=O | inactive | inactive | inactive
